Experimental data as given in ChEMBL document CHEMBL2440109, “Synthesis and antimycobacterial activity of isoniazid derivatives from renewable fatty acids” (2013).
In brackets after ≈: the same amount, converted by molar mass.

How the values were obtained:
Type in all cases: functional
[1] = test system: Mycobacterium tuberculosis; assay: Antimycobacterial activity against isoniazid-resistant Mycobacterium tuberculosis ATCC 35822 harboring katG mutant after 7 days by REMA assay
Method in brief: (§1)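 MIC by resazurin microtiter assay. Bacteria suspended in sterile water with glass beads, vortexed, turbidity set to McFarland tube 1 (3.2 × 10^6 CFU/mL), then diluted 1:20 in Middlebrook 7H9. Compounds in DMSO, two-fold serial dilutions (100.0-3.2 µg/mL) in 7H9 with 10% OADC. Incubated 37 °C for 7 days, resazurin added, further 2 days at 37 °C. MIC read from colour change.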

[2] = test system: Mycobacterium tuberculosis; assay: Antimycobacterial activity against isoniazid-resistant Mycobacterium tuberculosis 1896HF harboring inhA mutant after 7 days by REMA assay
Method in brief: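 MIC by resazurin microtiter assay. Bacteria suspended in sterile water with glass beads, vortexed, turbidity set to McFarland tube 1 (3.2 × 10^6 CFU/mL), then diluted 1:20 in Middlebrook 7H9. Incubated 37 °C for 7 days, resazurin added, further 2 days at 37 °C. MIC read from colour change.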

[3] = test system: Mycobacterium tuberculosis; assay: Antimycobacterial activity against rifampicin-resistant Mycobacterium tuberculosis ATCC 35338 harboring rpoB His-526-Tir gene mutant after 7 days by REMA assay; method in brief: as §1

Structure (SMILES) | MIC [1] [µg/mL] | MIC [2] [µg/mL] | MIC [3] [µg/mL]
CCCCCCCC/C=C\CCCCCCCC(=O)NN [OLEOHYDRAZIDE] | 50 (≈ 169 µM) | >100 | 50 (≈ 169 µM)
CCCCCC[C@@H](O)C/C=C\CCCCCCCC(=O)NNC(=O)c1ccncc1 | 25 (≈ 59.9 µM) | 12.5 (≈ 29.9 µM) | 0.015 (≈ 0.0359 µM)
CCCCCCCC/C=C\CCCCCCCC(=O)O [OLEIC ACID] | >100 | >100 | >100
NNC(=O)c1ccncc1 [ISONIAZID] | 2 (≈ 14.6 µM) | 2 (≈ 14.6 µM) | 0.015 (≈ 0.109 µM)
CC/C=C\C/C=C\C/C=C\CCCCCCCC(=O)NNC(=O)c1ccncc1 | 25 (≈ 62.9 µM) | 12.5 (≈ 31.4 µM) | 0.03 (≈ 0.0755 µM)
CCCCCCCC/C=C\CCCCCCCC(=O)NNC(=O)c1ccncc1 | 0.25 (≈ 0.623 µM) | 1.56 (≈ 3.88 µM) | 0.003 (≈ 0.00747 µM)
CCCCCCCC/C=C/CCCCCCCC(=O)NNC(=O)c1ccncc1 | >50 | 6.25 (≈ 15.6 µM) | 0.0019 (≈ 0.00473 µM)
CO[C@H]1/C=C/O[C@@]2(C)Oc3c(C)c(O)c4c(O)c(c(/C=N/N5CCN(C)CC5)c(O)c4c3C2=O)NC(=O)/C(C)=C\C=C\[C@H](C)[C@H](O)[C@@H](C)[C@@H](O)[C@@H](C)[C@H](OC(C)=O)[C@@H]1C [RIFAMPIN] | 0.03 (≈ 0.0365 µM) | – | >2
CCCCCCCCCCCCCCCC(=O)NNC(=O)c1ccncc1 | 0.125 (≈ 0.333 µM) | 0.78 (≈ 2.08 µM) | 0.003 (≈ 0.00799 µM)
CCCCCCCCCCCCCCCCCC(=O)NNC(=O)c1ccncc1 | 0.25 (≈ 0.619 µM) | 3.12 (≈ 7.73 µM) | 0.003 (≈ 0.00743 µM)
CCCCC/C=C\C/C=C\CCCCCCCC(=O)NNC(=O)c1ccncc1 | 2 (≈ 5.01 µM) | 12.5 (≈ 31.3 µM) | 0.03 (≈ 0.0751 µM)
